Experimental data as given in ChEMBL document CHEMBL3352009, “Glucopyranosylidene-spiro-iminothiazolidinone, a new bicyclic ring system: synthesis, derivatization, and evaluation for inhibition of glycogen phosphorylase by enzyme kinetic and crystallographic methods” (Bioorg Med Chem, 2014).
The source made the active and inactive calls. No cut-off for these calls is given here.

Key:
[1] = target: T1, Glycogen phosphorylase, muscle form (Oryctolagus cuniculus, UniProt P00489); experiment: Inhibition of rabbit muscle glycogen phosphorylase b at pH 6.8 assessed as inorganic phosphate release
T1 sequence (P00489 whole entry): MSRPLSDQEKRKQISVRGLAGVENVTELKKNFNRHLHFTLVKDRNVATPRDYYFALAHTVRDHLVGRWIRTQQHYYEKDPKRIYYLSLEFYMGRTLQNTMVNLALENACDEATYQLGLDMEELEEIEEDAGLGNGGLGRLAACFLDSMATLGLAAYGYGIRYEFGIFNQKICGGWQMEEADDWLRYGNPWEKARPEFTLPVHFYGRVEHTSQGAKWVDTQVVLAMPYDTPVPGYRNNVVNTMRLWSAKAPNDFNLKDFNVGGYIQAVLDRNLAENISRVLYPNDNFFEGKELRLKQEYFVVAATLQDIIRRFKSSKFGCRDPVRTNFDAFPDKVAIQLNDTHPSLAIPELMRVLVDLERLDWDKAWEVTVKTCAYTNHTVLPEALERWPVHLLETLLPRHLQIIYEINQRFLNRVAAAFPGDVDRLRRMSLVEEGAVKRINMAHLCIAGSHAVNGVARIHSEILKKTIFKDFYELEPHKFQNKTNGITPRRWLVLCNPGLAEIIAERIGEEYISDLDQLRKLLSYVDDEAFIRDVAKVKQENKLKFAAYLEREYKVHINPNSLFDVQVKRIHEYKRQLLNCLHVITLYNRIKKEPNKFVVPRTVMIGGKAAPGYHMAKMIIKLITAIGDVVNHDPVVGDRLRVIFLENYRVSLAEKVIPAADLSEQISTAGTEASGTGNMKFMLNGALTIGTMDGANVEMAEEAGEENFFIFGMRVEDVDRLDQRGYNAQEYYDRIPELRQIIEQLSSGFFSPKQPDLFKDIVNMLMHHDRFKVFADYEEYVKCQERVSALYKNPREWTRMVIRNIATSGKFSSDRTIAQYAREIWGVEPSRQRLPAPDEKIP
Summary of the method: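 Rabbit muscle glycogen phosphorylase b; activity followed by inorganic phosphate release at pH 6.8. Inhibition constants reported as Ki, with part of the values derived from IC50 via the Cheng-Prusoff relation Ki = IC50/(1 + [S]/Km).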

[2] = target: T2, Glycogen phosphorylase, muscle form (Oryctolagus cuniculus) (UniProt P00489); experiment: Inhibition of rabbit muscle glycogen phosphorylase b at pH 6.8 assessed as inorganic phosphate release at 1 mM
T2 sequence (whole entry): T1 sequence (P00489 whole entry)

| Compound | Ki [1] | inhibition [2] |
| --- | --- | --- |
| O=C(/N=C1/NC(=O)[C@]2(O[C@H](CO)[C@@H](O)[C@H](O)[C@H]2O)S1)c1ccc2ccccc2c1 | 10 µM |  |
| O=C1N2CCN=C2S[C@@]12O[C@H](CO)[C@@H](O)[C@H](O)[C@H]2O |  | 48% |
| O=C1N/C(=N/S(=O)(=O)c2ccc3ccccc3c2)S[C@@]12O[C@H](CO)[C@@H](O)[C@H](O)[C@H]2O | 153 µM |  |
| Cc1ccc(S(=O)(=O)/N=C2/NC(=O)[C@]3(O[C@H](CO)[C@@H](O)[C@H](O)[C@H]3O)S2)cc1 | 63 µM |  |
| O=C1N2CCCN=C2S[C@@]12O[C@H](CO)[C@@H](O)[C@H](O)[C@H]2O |  | inactive |
| O=C1N/C(=N/S(=O)(=O)c2cccc3ccccc23)S[C@@]12O[C@H](CO)[C@@H](O)[C@H](O)[C@H]2O | 29 µM |  |
| N=C1NC(=O)[C@]2(O[C@H](CO)[C@@H](O)[C@H](O)[C@H]2O)S1 | 24 µM |  |
| O=C(/N=C1/NC(=O)[C@]2(O[C@H](CO)[C@@H](O)[C@H](O)[C@H]2O)S1)c1ccccc1 | 9 µM |  |
| O=C(/N=C1/NC(=O)[C@]2(O[C@H](CO)[C@@H](O)[C@H](O)[C@H]2O)S1)c1cccc2ccccc12 | 15 µM |  |
| O=C1N/C(=N/S(=O)(=O)c2ccccc2)S[C@@]12O[C@H](CO)[C@@H](O)[C@H](O)[C@H]2O | 143 µM |  |
| CC(C)(C)C(=O)/N=C1/NC(=O)[C@]2(O[C@H](CO)[C@@H](O)[C@H](O)[C@H]2O)S1 | 137 µM |  |
| Cc1ccc(C(=O)/N=C2/NC(=O)[C@]3(O[C@H](CO)[C@@H](O)[C@H](O)[C@H]3O)S2)cc1 | 35 µM |  |
